In general, Inhibition refers to the change of the read-out against control, counted positive when it falls.

The assay is filed under the species Rattus norvegicus. Description: Inhibition of microvessel outgrowth in the rat aortic ring assay. Type of assay: functional, Aorta. More on the design: concentration or dose not given beside the values. The method, boiled down: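 Aortic 1 mm cross-sections from 6–8-week-old male Sprague–Dawley rats, periadventitial fat removed, embedded between Matrigel layers (37 °C, 5% CO2). Cultured 24 h in EGM-II, then switched to EBM-II with 2% FBS, amphotericin B and gentamicin. Compounds in DMSO added to medium daily for 4 days (vehicle 0.5% DMSO; carboxyamidotriazole positive control). Microvessel growth photographed on day 5.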
For `[N-]=[N+]=NCN1C(=O)CCC(N2C(=O)c3ccccc3C2=O)C1=O` (centres undefined), the Inhibition was determined as 24.67%.

Take `O=C1c2c(F)c(F)c(F)c(F)c2C(=O)N1c1ccc(F)cc1F`: the Inhibition is 39.75%.

For `O=C(O)CN1C(=O)CCC(N2C(=O)c3ccccc3C2=O)C1=O` (centres undefined), the Inhibition amounted to 39.75%.

With `CCC1(N2C(=O)c3ccccc3C2=O)C(=O)NC(=O)N(c2ccccc2)C1=O` (centres undefined), the Inhibition was -0.5%.

On to `O=C1CC(N2C(=O)c3ccccc3C2=O)C(=O)N1` (centres undefined), for which the Inhibition was found to be 9.75%.

`COc1cc2c(cc1OC)C(=O)N(C1CCC(=O)NC1=O)C2=O` (centres undefined): the Inhibition is on record as 23.25%.

`NC(=O)CCC(C(=O)O)N1C(=O)c2ccccc2C1=O` (centres undefined) [2-PHTHALIMIDOGLUTARAMIC ACID]: the Inhibition is on record as 1.75%.

As for `Nc1cccc2c1C(=O)N(C1CCC(=O)NC1=O)C2=O` (centres undefined) [POMALIDOMIDE], the Inhibition was 5.5%.

With `CCOCN1C(=O)CCC(N2C(=O)c3ccccc3C2=O)C1=O` (centres undefined), the Inhibition was 32%.

As for `O=C(O)C(C(=O)O)N1C(=O)c2ccccc2C1=O`, the Inhibition was -2%.

Regarding `NC(=O)C(CCC(=O)O)N1C(=O)c2ccccc2C1=O` (centres undefined), the Inhibition came to 15.25%.

As for `Cc1ccc(C)c2c1C(=O)N(c1ccc(F)cc1F)C2=O`, the Inhibition turned out to be 18%.

For `CCC1(N2C(=O)c3c(F)c(F)c(F)c(F)c3C2=O)C(=O)NC(=O)N(c2ccccc2)C1=O` (centres undefined), the Inhibition is recorded as 75.75%.

For the compound `O=C1CCC(N2C(=O)c3ccccc3C2=O)C(=O)N1CO` (centres undefined), the Inhibition came to 21%.

With `O=C1c2ccccc2C(=O)N1c1cnc(O)nc1O`, the Inhibition was 5.75%.

Consider `O=C(O)CCC(C(=O)O)N1C(=O)c2ccccc2C1=O` (centres undefined), for which the Inhibition is 10.75%.

Take `CCC1(N2C(=O)c3cccc([N+](=O)[O-])c3C2=O)C(=O)NC(=O)N(c2ccccc2)C1=O` (centres undefined): the Inhibition was determined as 1.75%.

`CC(C)(C)OC(=O)NC(Cc1ccccc1)C(=O)OCN1C(=O)CCC(N2C(=O)c3ccccc3C2=O)C1=O` (centres undefined): the Inhibition came out at 33.75%.

In the case of `Cl.NCC(=O)OCN1C(=O)CCC(N2C(=O)c3ccccc3C2=O)C1=O` (centres undefined), the Inhibition is on record as 71.33%.

On to `O=C1CCC(N2C(=O)c3ccccc3C2=O)C(=O)O1` (centres undefined), for which the Inhibition was 42%.

Take `O=C(O)CCC(NC(C(=O)O)N1C(=O)c2ccccc2C1=O)C(=O)O` (centres undefined): the Inhibition came out at 25.75%.

Turning to `NC(=O)c1ccc[n+](CN2C(=O)CCC(N3C(=O)c4ccccc4C3=O)C2=O)c1.[Cl-]` (centres undefined), the Inhibition is on record as 29.67%.

As to `O=C1CCC(N2Cc3ccccc3C2=O)C(=O)N1` (centres undefined), the Inhibition is listed as 11.25%.

As for `CC(C(=O)OCN1C(=O)CCC(N2C(=O)c3ccccc3C2=O)C1=O)N(C)C(=O)OC(C)(C)C` (centres undefined), the Inhibition was 56.5%.

For the compound `O=C1c2ccccc2C(=O)N1c1ccc(F)cc1F`, the Inhibition is given as -4.75%.

On to `NC(Cc1ccccc1)C(=O)OCN1C(=O)CCC(N2C(=O)c3ccccc3C2=O)C1=O` (centres undefined), for which the Inhibition is 4%.

As to `CC(C)CCCC(C)C1CCC2C3CC=C4CC(OC(=O)CN5C(=O)CCC(N6C(=O)c7ccccc7C6=O)C5=O)CCC4(C)C3CCC12C` (centres undefined), the Inhibition amounted to 25.25%.

Regarding `O=C1CCC(NC(=O)C(C(=O)O)N2C(=O)c3ccccc3C2=O)C(=O)N1` (centres undefined), the Inhibition came to 11.67%.

`CC(C)C(N)C(=O)OCN1C(=O)CCC(N2C(=O)c3ccccc3C2=O)C1=O.Cl` (centres undefined): the Inhibition is on record as 88%.

Regarding `O=C1CCC(N2C(=O)c3ccc(O)c(O)c3C2=O)C(=O)N1` (centres undefined), the Inhibition came to 10.25%.

As to `O=C1NCCCC1N1C(=O)c2ccccc2S1(=O)=O` (centres undefined) [SUPIDIMIDE], the Inhibition is given as 4.5%.

With `COCN1C(=O)CCC(N2C(=O)c3ccccc3C2=O)C1=O` (centres undefined), the Inhibition came out at 13%.

`O=C1NC(=O)C(N2C(=O)c3ccccc3C2=O)CC1O` (centres undefined): the Inhibition turned out to be 3.75%.

On to `O=C1CCC(N2C(=O)c3cc(O)c(O)cc3C2=O)C(=O)N1` (centres undefined), for which the Inhibition was 38.75%.

In the case of `CC(C)CCCC(C)C1CCC2C3CC=C4CC(OC(=O)N5C(=O)CCC(N6C(=O)c7ccccc7C6=O)C5=O)CCC4(C)C3CCC12C` (centres undefined), the Inhibition was 50%.

As to `O=C1c2cccc([N+](=O)[O-])c2C(=O)N1c1cn(-c2ccccc2)c(=O)[nH]c1=O`, the Inhibition is on record as -23.33%.

In the case of `O=C1c2c(F)c(F)c(F)c(F)c2C(=O)N1c1cnc(O)nc1O`, the Inhibition was 15.25%.

As for `CC(C)(C)OC(=O)C(C(=O)NC(C(=O)O)C(=O)O)N1C(=O)c2ccccc2C1=O` (centres undefined), the Inhibition amounted to 13.25%.

On to `CC(C)(C)OC(=O)NCC(=O)OCN1C(=O)CCC(N2C(=O)c3ccccc3C2=O)C1=O` (centres undefined), for which the Inhibition is reported as 40.25%.

(Values after ChEMBL document CHEMBL1149154, “Comparative molecular field analysis and comparative molecular similarity indices analysis of thalidomide analogues as angiogenesis inhibitors” (2004).)
